In ChEMBL document CHEMBL3425411, “Synthesis of β-Carboline-Based N-Heterocyclic Carbenes and Their Antiproliferative and Antimetastatic Activities against Human Breast Cancer Cells” (J Med Chem, 2015):
The source made the active and inactive calls. The rule behind the calls is not given here.

Legend:
MDA-MB-231 [1] = assay: Induction of apoptosis in human MDA-MB-231 cells assessed as late apoptotic cells at 2.5 uM after 24 hrs by annexin V-propidium iodide/Alexa Fluor 488 staining-based flow cytometric analysis (reference value: 2.08 to 3.78%); assay type: functional
Summary of the method: (§1)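 MDA-MB-231 cells, about 2 × 10⁵ per well, seeded in triplicate and treated for 24 h in RPMI-1640 with 10% FBS. Stained with Alexa Fluor 488 annexin V and propidium iodide, then read by flow cytometry. AV+/PI+ events were counted as late apoptotic and reported as percentage of cells relative to control. Three independent experiments, mean ± SEM.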

MDA-MB-231 [2] = assay: Induction of apoptosis in human MDA-MB-231 cells assessed as late apoptotic cells at 7.5 uM after 24 hrs by annexin V-propidium iodide/Alexa Fluor 488 staining-based flow cytometric analysis (reference value: 2.08 to 3.78%); assay type: functional; summary of the method: as §1
MDA-MB-231 [3] = assay: Cell cycle arrest in human MDA-MB-231 cells assessed as accumulation at G0/G1 phase at 5 uM after 24 hrs by propidium iodide staining-based flow cytometric analysis (reference value: 44.3 to 47.1%); assay type: functional
MDA-MB-231 [4] = assay: Induction of apoptosis in human MDA-MB-231 cells assessed as early apoptotic cells at 5 uM after 24 hrs by annexin V-propidium iodide/Alexa Fluor 488 staining-based flow cytometric analysis (reference value: 4.05 to 4.68%); assay type: functional
MDA-MB-231 [5] = assay: Cell cycle arrest in human MDA-MB-231 cells assessed as accumulation at S phase at 2.5 uM after 24 hrs by propidium iodide staining-based flow cytometric analysis (reference value: 32.5 to 34.7%); assay type: functional
MDA-MB-231 [6] = assay: Cell cycle arrest in human MDA-MB-231 cells assessed as accumulation at G0/G1 phase at 7.5 uM after 24 hrs by propidium iodide staining-based flow cytometric analysis (reference value: 44.3 to 47.1%); assay type: functional
MDA-MB-231 [7] = assay: Induction of apoptosis in human MDA-MB-231 cells assessed as late apoptotic cells at 10 uM after 24 hrs by annexin V-propidium iodide/Alexa Fluor 488 staining-based flow cytometric analysis (reference value: 2.08 to 3.78%); assay type: functional; summary of the method: as §1
MDA-MB-231 [8] = assay: Induction of apoptosis in human MDA-MB-231 cells assessed as depolarization of mitochondrial membrane potential after 24 hrs by JC-1 staining-based flow cytometric analysis; assay type: functional, cell-based
Summary of the method: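 Cells were seeded in 60 mm dishes, grown 24 h, then treated with compound for 24 h. Cells were stained with JC-1 and analysed by flow cytometry. Depolarization was read as green-only cells and as a fall in red/green fluorescence ratio, normalized to control. Three independent experiments, mean ± SEM.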

4T1 = assay: Antitumor activity against mouse 4T1 cells allografted in Balb/c mouse assessed as tumor growth inhibition at 10 mg/kg, po administered every alternative day for 5 weeks measured twice a week during compound dosing relative to control; assay type: functional
Summary of the method: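 4T1 cells (7 × 10⁵) were injected into the second right mammary fat pad of 8-week-old female Balb/c mice, with a booster of about 5 × 10⁵ cells 4 days later. One week after the booster, dosing began at 10 mg/kg by oral gavage on alternate days for 5 weeks (n = 6). Controls received vehicle. Tumor size and body weight were measured twice weekly.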

MDA-MB-231 [9] = assay: Induction of apoptosis in human MDA-MB-231 cells after 24 hrs by annexin V-propidium iodide/Alexa Fluor 488 staining-based flow cytometric analysis; assay type: functional, cell-based
MDA-MB-231 [10] = assay: Cell cycle arrest in human MDA-MB-231 cells assessed as accumulation at S phase at 7.5 uM after 24 hrs by propidium iodide staining-based flow cytometric analysis (reference value: 32.5 to 34.7%); assay type: functional
MDA-MB-231 [11] = assay: Cytotoxicity against human MDA-MB-231 cells assessed as growth inhibition after 24 to 72 hrs by MTT assay; assay type: functional, cell-based
Summary of the method: (§2)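 About 5000 cells/well were grown 24 h in RPMI-1640 with 10% FBS, then given fresh medium with compound at various concentrations (from 10 mM DMSO stocks) for 24, 48 and 72 h. MTT (5 mg/mL stock) was added for 2 h and formazan dissolved in DMSO. Absorbance was read at 595 nm and expressed as percent proliferation versus DMSO control.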

MDA-MB-231 [12] = assay: Cell cycle arrest in human MDA-MB-231 cells assessed as accumulation at G2/M phase at 5 uM after 24 hrs by propidium iodide staining-based flow cytometric analysis (reference value: 18.2 to 23.1%); assay type: functional
MDA-MB-231 [13] = assay: Cell cycle arrest in human MDA-MB-231 cells assessed as accumulation at S phase at 5 uM after 24 hrs by propidium iodide staining-based flow cytometric analysis (reference value: 32.5 to 34.7%); assay type: functional
MCF7 = assay: Cytotoxicity against human MCF7 cells assessed as growth inhibition after 24 to 72 hrs by MTT assay; assay type: functional, cell-based; summary of the method: as §2
MDA-MB-231 [14] = assay: Antimigratory activity against human MDA-MB-231 cells at >= 2.5 uM after 48 hrs by transwell assay
MDA-MB-231 [15] = assay: Cell cycle arrest in human MDA-MB-231 cells assessed as accumulation at G2/M phase after 24 hrs by propidium iodide staining-based flow cytometric analysis; assay type: functional
MDA-MB-231 [16] = assay: Cell cycle arrest in human MDA-MB-231 cells assessed as accumulation at G2/M phase at 2.5 uM after 24 hrs by propidium iodide staining-based flow cytometric analysis (reference value: 18.2 to 23.1%); assay type: functional
MDA-MB-231 [17] = assay: Induction of apoptosis in human MDA-MB-231 cells assessed as early apoptotic cells at 2.5 uM after 24 hrs by annexin V-propidium iodide/Alexa Fluor 488 staining-based flow cytometric analysis (reference value: 4.05 to 4.68%); assay type: functional
Mus musculus = assay: Toxicity in Balb/c mouse allografted with mouse 4T1 cells assessed as reduction in body weight at 10 mg/kg, po administered every alternative day for 5 weeks measured twice a week during compound dosing; assay type: organism-based; set-up: dose 10 mg/kg, route oral; details: in vivo, 840 h
Summary of the method: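 Female Balb/c mice, 8 weeks old, given 7 × 10⁵ 4T1 cells into the second right mammary fat pad, plus a booster of about 5 × 10⁵ cells after 4 days. One week later, 10 mg/kg by oral gavage on alternate days for 5 weeks, n = 6. Vehicle-dosed controls. Body weight and tumour size measured twice weekly.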

MDA-MB-231 [18] = assay: Induction of apoptosis in human MDA-MB-231 cells assessed as early apoptotic cells at 10 uM after 24 hrs by annexin V-propidium iodide/Alexa Fluor 488 staining-based flow cytometric analysis (reference value: 4.05 to 4.68%); assay type: functional
MDA-MB-231 [19] = assay: Cell cycle arrest in human MDA-MB-231 cells assessed as accumulation at G2/M phase at 7.5 uM after 24 hrs by propidium iodide staining-based flow cytometric analysis (reference value: 18.2 to 23.1%); assay type: functional
MDA-MB-231 [20] = assay: Induction of apoptosis in human MDA-MB-231 cells assessed as early apoptotic cells at 7.5 uM after 24 hrs by annexin V-propidium iodide/Alexa Fluor 488 staining-based flow cytometric analysis (reference value: 4.05 to 4.68%); assay type: functional
MDA-MB-231 [21] = assay: Induction of apoptosis in human MDA-MB-231 cells assessed as late apoptotic cells at 5 uM after 24 hrs by annexin V-propidium iodide/Alexa Fluor 488 staining-based flow cytometric analysis (reference value: 2.08 to 3.78%); assay type: functional; summary of the method: as §1
MDA-MB-468 = assay: Cytotoxicity against human MDA-MB-468 cells assessed as growth inhibition after 24 to 72 hrs by MTT assay; assay type: functional, cell-based; summary of the method: as §2

## COC(=O)c1cc2c3ccccc3[nH]c2c2cn(-c3ccc(C)cc3Br)c[n+]12.[Cl-]
MDA-MB-231 [1]
  Activity: 3.49%
MDA-MB-231 [2]
  Activity: 16.58%
MDA-MB-231 [3]
  Activity: 47.3%
MDA-MB-231 [4]
  Activity: 6.93%
MDA-MB-231 [5]
  Activity: 19.5%
MDA-MB-231 [6]
  Activity: 43%
MDA-MB-231 [7]
  Activity: 25.32%
MDA-MB-231 [8]
  Activity: Dose-dependent effect
4T1
  TGI: inactive
MDA-MB-231 [9]
  Activity: Dose-dependent effect
MDA-MB-231 [10]
  Activity: 24.4%
MDA-MB-231 [11]
  IC50: 7.28 µM
MDA-MB-231 [12]
  Activity: 34.7%
MDA-MB-231 [13]
  Activity: 17.9%
MCF7
  IC50: 6.9 µM
MDA-MB-231 [14]
  Activity: Active
MDA-MB-231 [15]
  Activity: Dose-dependent effect
MDA-MB-231 [16]
  Activity: 23.6%
MDA-MB-231 [17]
  Activity: 5.42%
Mus musculus
  Activity: Non-toxic
MDA-MB-231 [18]
  Activity: 55.63%
MDA-MB-231 [19]
  Activity: 32.5%
MDA-MB-231 [20]
  Activity: 24.22%
MDA-MB-231 [21]
  Activity: 4.06%
MDA-MB-468
  IC50: 5.78 µM
